High-throughput results deposited in PubChem BioAssay by The Scripps Research Institute Molecular Screening Center.
TRPML3 ag – human TRPML3 channel agonists, primary screen, cell-based, HEK293 TRPML3-YFP, Fluo-8 calcium fluorescence, 3 µM | Mucolipin-3 (Homo sapiens), Q8TDD5 | 100% = the carbachol control signal | activation, % at 3 µM | actives 0.29% (n = 220,000) | AID 1448, 2008;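 active = activation above its plate's cutoff, the mean activation of the plate's test wells plus 3 SD, cut at about 12% in these data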;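 also: 0% = DMSO only wells and 100% = carbachol wells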
Target sequence (Q8TDD5 whole entry, looked up): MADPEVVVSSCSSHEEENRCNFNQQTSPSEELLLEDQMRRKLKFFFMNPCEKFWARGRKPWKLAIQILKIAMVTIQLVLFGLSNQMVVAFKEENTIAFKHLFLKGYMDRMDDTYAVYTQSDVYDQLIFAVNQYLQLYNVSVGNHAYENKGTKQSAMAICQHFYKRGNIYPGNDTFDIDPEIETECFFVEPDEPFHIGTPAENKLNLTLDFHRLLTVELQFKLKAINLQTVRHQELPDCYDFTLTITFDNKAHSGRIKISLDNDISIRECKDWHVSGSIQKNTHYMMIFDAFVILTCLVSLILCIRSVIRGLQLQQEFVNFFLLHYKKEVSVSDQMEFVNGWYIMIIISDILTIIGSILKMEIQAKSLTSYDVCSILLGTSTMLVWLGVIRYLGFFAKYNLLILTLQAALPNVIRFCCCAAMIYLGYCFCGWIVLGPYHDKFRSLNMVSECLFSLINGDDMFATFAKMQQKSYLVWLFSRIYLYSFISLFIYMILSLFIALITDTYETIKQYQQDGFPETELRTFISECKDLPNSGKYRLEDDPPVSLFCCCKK
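Test system – HEK293 line with stable expression of human TRPML3-YFP channel · Control set – carbachol 87 µM final as high control (100%), DMSO as low control (0%) · Signal – Fluo-8 calcium dye fluorescence, ex 470-495, em 515-575 nm · Incubation – 1-h 37 °C dye load, 5-s basal, 120-s post-compound reads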
CHO-K1 Ca PAM – nonselective calcium activators in parental CHO-K1 cells, primary screen, counter-screen for M1 PAM project, cell-based, Fluo-8 calcium fluorescence, full deck, 1536-well; ATP EC20; 0% at ATP EC20, 100% at ATP max; activation, % at 3 µM; actives 0.02% (n = 360,000); AID 602247, 2012;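 active = activation above the run cutoff, the mean activation of all test compounds plus 3 SD, cut at about 40% in these data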;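 also: peak over basal fluorescence ratio in a 140 s read after ATP addition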
CHO-K1 Ca antag – nonselective inhibitor or artifact in parental CHO-K1 cells; ATP-induced calcium, Fluo-8 fluorescence; inhibition, % at 3 µM; actives 0.6% (n = 360,000);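 active = inhibition above a per-plate cutoff, the plate's mean sample inhibition plus 3 SD, cut at about 24% in these data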;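 also: 0% = DMSO plus EC80 ATP and 100% = DMSO alone without ATP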
M1 ag parental – counter-screen for M1 agonists: effect in parental CHO-K1 cells | AID 602248, 2012 | Fluo-8 calcium fluorescence; scaled to maximal ATP response, vehicle zero | activation, % at 3 µM | actives 0.48% (n = 360,000); in the data active = activation above about 15%;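 also: untransfected CHO-K1 host cells lacking M1 receptor as counterscreen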
TRPN1 ag – zebrafish TRPN1 channel agonists, primary screen, cell-based, HEK293, calcium fluorescence. transient receptor potential cation channel N1 (TRPN1/NompC), Danio rerio. HEK293 zebrafish TRPN1-YFP, Fluo-8 calcium fluorescence; 100% = response to 87 µM carbachol. activation, % at 3 µM. actives 0.18% (n = 220,000);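 active = activation above its plate's cutoff, the mean activation of test wells on that plate plus 3 SD, cut at about 19% in these data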;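 also: 0% = DMSO alone and 100% = 87 µM carbachol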
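Material: zebrafish TRPN1-YFP in HEK293 cells; Doses: single test compound dose, 3 µM nominal, 0.3% DMSO; Timing: dye loading 1 h at 37 °C, then 30 min room temperature; Technique: intracellular calcium fluorescence with Fluo-8; Benchmarks: high carbachol 87 µM, low DMSO alone.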
An asterisk follows results filed as active; · = not tested or not shown. The list is not random: actives were taken first. Their share in the collection is about 1.2%.

SMILES	TRPML3 ag	CHO-K1 Ca PAM	CHO-K1 Ca antag	M1 ag parental	TRPN1 ag
COc1ccc(N2C(=O)NC(=O)/C(=C\c3cn(C)c4ccccc34)C2=O)cc1	·	37	42*	32*	·
N#CC(C#N)=Cc1ccc(N2CCOCC2)cc1	1	15	-11	2	4
COc1ccc(-n2nnnc2C(CCc2ccccc2)N2CCC(n3c(=O)[nH]c4ccccc43)CC2)cc1 (centres undefined)	·	-6	-18	3	·
C[C@@H]1CN([C@H](C)CO)C(=O)CCCn2nncc2CO[C@@H]1CN(C)C(=O)Oc1ccc2ccccc2c1	·	13	-11	1	·
CC1CCCN(c2ccc(C(=O)N3CCC4(CC3)OCCO4)cc2[N+](=O)[O-])C1 (centres undefined)	0	4	-8	1	-1
C[C@](N)(CCP(=O)(O)O)C(=O)O	·	-11	25*	0	·
O=c1[nH]c(=O)n(C2CCCCC2)c(O)c1/C=C/C=Nc1ccccc1	4	3	-4	18*	6
O=C1NCN(c2ccccc2)C12CCN(C(c1ccccc1OC(F)(F)F)c1nnnn1-c1ccc3c(c1)OCCO3)CC2 (centres undefined)	·	19	-22	1	·
C/C(=N\NC(=S)Nc1ccccc1)c1c(O)n(C)c(=O)n(C)c1=O	0	25	-4	22*	1
C[C@@H]1COc2cccc(N3CCN(C)CC3)c2S(=O)(=O)N1	·	1	-4	0	·
C#CC1(O)CCC2C3CCC4=CC(=O)CCC4=C3C=CC21C (centres undefined)	·	-12	3	16*	·
O=c1[nH]c2ccccc2n1C1CCN(C(CCc2ccccc2)c2nnnn2-c2ccc3c(c2)OCCO3)CC1 (centres undefined)	·	14	8	4	·
CCN(CC)c1ccc(/C=C2\C(=O)NC(=S)N(c3ccc(OC)cc3OC)C2=O)o1	·	17	-2	23*	·
Cc1cc(C=C(C#N)C#N)ccc1N1CCCC1	1	-5	14	16*	-2
Clc1cccc(N2CCNCC2)c1	·	-8	26*	0	·
CN(C)CC#CCC(O)(c1ccccc1)C1CCCC1 (centres undefined)	0	-10	25*	0	0
CC(C)[C@H]1C(=O)O[C@H](C(C)C)C(=O)N(C)[C@@H](C(C)C)C(=O)O[C@H](C(C)C)C(=O)N(C)[C@@H](C(C)C)C(=O)O[C@H](C(C)C)C(=O)N1C	20*	5	-1	15	36*
CC(=O)N1N=C(c2cccnc2)OC1c1ccccc1Cl (centres undefined)	0	12	-1	16*	1
O=S(=O)(c1cccc2ccccc12)N1Cc2ccccc2-n2nncc2C1	·	16	-6	7	·
COC(=O)C(O)(c1ccc(NC(=S)NC(=O)c2ccc(Cl)cc2Cl)c(C)c1)C(F)(F)F (centres undefined)	4	4	14	12	19
O=C1NC(=O)N(c2ccccc2F)C(=O)/C1=C/c1ccc(Sc2nc3ccccc3[nH]2)o1	46*	-13	15	16*	43*
COc1ccc(-n2c(O)c(/C=C/C=Nc3ccccc3)c(=O)[nH]c2=O)cc1	27*	-17	17	23*	43*
COc1ccc(-c2ccc3c(c2)CNCc2cnnn2-3)cc1	·	12	10	1	·
CC1(C(O)(C#CCN2CCCCC2)c2ccccc2)CCCC1 (centres undefined)	1	10	-8	1	-1
CCOC(=O)C1CCCN(c2ccc([N+](=O)[O-])c3nonc23)C1 (centres undefined)	113*	-25	51*	157*	291*
SMILES	TRPML3 ag	CHO-K1 Ca PAM	CHO-K1 Ca antag	M1 ag parental	TRPN1 ag
CCC(=NCCc1c[nH]c2ccccc12)c1c(O)n(C)c(=O)n(C)c1=O	2	0	24*	16*	6
CCOC(=O)C(O)(c1ccc(NC(=S)NC(=O)c2ccc(Cl)cc2Cl)c(C)c1)C(F)(F)F (centres undefined)	12*	-2	20	14	22*
CCN(CC)c1ccc(/C=C2\C(=O)NC(=S)N(C)C2=O)o1	3	5	1	19*	14
O=C1CC2OCC=C3CN4CCC56c7ccccc7N1C5C2C3CC46O (centres undefined)	·	19	-4	0	·
CCC(=NCCc1c[nH]c2ccccc12)c1c(O)n(-c2ccc(C)cc2)c(=O)[nH]c1=O	0	17	-8	4	1
CCN1/C(=C\C=C\C2=[N+](CC)c3ccccc3C2(C)C)C(C)(C)c2ccccc21	158*	-24	94*	313*	317*
CCC(C)C1NC(=O)C(NC(=O)C(CC(C)C)N(C)C(=O)C2CCCN2C(=O)C(C)O)C(C)OC(=O)C(Cc2ccc(OC)cc2)N(C)C(=O)C2CCCN2C(=O)C(CC(C)C)NC(=O)[C@H](C)C(=O)[C@H](C(C)C)OC(=O)CC1O (some centres undefined)	·	20	-20	0	·
CCOC(=O)[C@]12Cc3ccccc3[C@H]1N(CCC(=O)OC)C(=O)c1ccccc12	·	16	-9	0	·
CC[n+]1c(/C=C/C=C/c2ccc(N(C)C)cc2)sc2ccccc21	-1	-9	34*	12	-2
Cc1ccc(/C=C2\C(=O)NC(=S)N(c3ccccc3F)C2=O)s1	1	7	1	1	3
O=C1NC(=O)N(c2cccc(Cl)c2)C(=O)/C1=C\c1ccc(Sc2nc3ccccc3[nH]2)o1	14*	-2	12	27*	20*
C[C@]12C[C@H](O)[C@@H](O)C[C@@H]1CC[C@@H]1[C@@H]2CC[C@]2(C)C(=O)CC[C@@H]12	·	13	-4	6	·
OC(CC#CCN1CCCCCC1)(c1ccccc1)C1CCCC1 (centres undefined)	·	-15	17	17*	·
COc1ccc(-n2nnnc2C(c2ccccc2OC(F)(F)F)N2CCC3(CC2)C(=O)NCN3c2ccccc2)cc1 (centres undefined)	·	15	0	1	·
O=C1NCN(c2ccccc2)C12CCN(C(CCc1ccccc1)c1nnnn1C1CCCCC1)CC2 (centres undefined)	·	24	-14	1	·
CCN(CC)c1ccc(C=C2C(=O)N(C)C(=S)N(C)C2=O)o1	4	22	-8	5	5
O=C1NC(=O)N(c2ccccc2)C(=O)/C1=C/c1ccc(Sc2ccccc2)o1	2	9	-5	9	2
COC(=O)Cn1cc(/C=C2\C(=O)NC(=O)N(c3ccc(OC)cc3)C2=O)c2ccccc21	·	10	-5	3	·
Nc1cc(N2CCNCC2)ccc1[N+](=O)[O-]	1	18	-8	1	3
